In ChEMBL document CHEMBL3797096, “Synthesis and in vitro evaluation of (R), (S) and (R/S)-2-hexyne-1,4-diol, a natural product produced by fungus Clitocybe catinus, and related analogs as potential anticancer agents” (Bioorg Med Chem Lett, 2016) one finds Activity and TGI data, which are given here for 18 compounds.

Activity calls are given as the source filed them. The rule behind the calls is not given here.

Series [1] deals with NCI-H292. Nature of the series: Cytotoxicity against human NCI-H292 cells assessed as cell death at 100 ug/ml after 72 hrs by MTT assay. In kind it is functional. The method in brief: (§1)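 Single-concentration colorimetric MTT screen of test compounds at a fixed final concentration. Incubation was 72 h, and the read-out was growth inhibition of the tumour cell lines. Values are given as means with standard deviations. Doxorubicin served as the positive control.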

The test system of series [2] is MCF7. As to the kind of experiment: Cytotoxicity against human MCF7 cells assessed as cell death at 100 ug/ml after 72 hrs by MTT assay. In kind it is functional. The method in brief:
as §1

Series [3] concerns K562. Nature of the series: Cytotoxicity against human K562 cells assessed as cell death at 100 ug/ml after 72 hrs by MTT assay. In kind it is functional. The essentials:
as §1

The nature of series [4]: Cytotoxicity against human HL60 cells assessed as cell death at 100 ug/ml after 72 hrs by MTT assay. In kind it is functional, HL-60. The essentials: as §1
Series [5] deals with J774.A1. Nature of the series: Cytotoxicity against mouse J774.A1 cells at 100 ug/ml after 72 hrs by MTT assay. In kind it is cell-based. Conditions: j774.a1, 72 h. The method in brief: (§2)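 Single-concentration screen of mouse cells at 100 µg/mL final concentration. Viability read by colorimetric MTT assay after 72 h of incubation; percent growth inhibition given as means (standard deviations); doxorubicin as positive control.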

Series [6] deals with RAW264.7. As to the kind of experiment: Cytotoxicity against mouse RAW264.7 cells at 100 ug/ml after 72 hrs by MTT assay. In kind it is cell-based. Conditions: raw264.7, 72 h. The method in brief: as §2
Series [7] deals with HEp-2. As to the kind of experiment: Cytotoxicity against human Hep2 cells after 72 hrs by MTT assay. In kind it is functional, cell-based. The method in brief:
(§3)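 Colorimetric MTT assay on human tumour cells after 72 h of incubation; values expressed as means (standard deviations), with doxorubicin as positive control.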

For series [8], the system named is NCI-H292. Nature of the series: Cytotoxicity against human NCI-H292 cells after 72 hrs by MTT assay. In kind it is functional, cell-based. The essentials: as §3
In series [9] the test system is MCF7. Nature of the series: Cytotoxicity against human MCF7 cells after 72 hrs by MTT assay. In kind it is functional, cell-based. The essentials:
as §3

The subject of series [10] is K562. As to the kind of experiment: Cytotoxicity against human K562 cells after 72 hrs by MTT assay. In kind it is functional, cell-based. The essentials: as §3
The test system of series [11] is HL-60. As to the kind of experiment: Cytotoxicity against human HL60 cells after 72 hrs by MTT assay. In kind it is functional, cell-based. The essentials: as §3
The nature of series [12]: Cytotoxicity against human Hep2 cells assessed as cell death at 100 ug/ml after 72 hrs by MTT assay. In kind it is functional, HEp-2. The essentials: as §1

For `CCCC(O)C#CCO` (stereo unspecified), the Activity in series [1], in series [2], in series [3], in series [4], in [5] and in [6] was 100% throughout. In addition, in [12], the Activity is on record as 100%. The TGI entry in series [7], in series [8], in series [9], in series [10] and in [11] was “Active” throughout.

For the compound `CC(O)C#CCO` (stereo unspecified), the Activity in [1], in [2], in series [3], in series [4], in series [5] and in series [6] was 100% throughout. In addition, in series [12], the Activity was determined as 100%. In addition, the TGI result in series [7], in series [8], in [9], in series [10] and in series [11] was “Active” in each case.

As for `CCC(O)C#CCO` (stereo unspecified), the Activity in [1], in series [2], in [3], in series [4], in series [5] and in [6] was 100% each time. For the same compound, the Activity in [12] amounted to 100%. Further, the TGI entry in series [7], in [8], in series [9], in series [10] and in [11] was “Active” each time.

For `CC(C)C(O)C#CCO` (stereo unspecified), the Activity stood at 69.8% in series [1]; 28.7% in [2]; 20.9% in series [3]; 0% in series [4]; 2% in [5]; 17.8% in series [6]. In addition, the Activity in [12] amounted to 42.7%.

`CC(O)CC#CCO` (stereo unspecified): the Activity in [1] was 20.2%; in [2], 0%; in [3], 0%; in series [4], 11%; in series [5], 60.8%; in series [6], 8.5%. In addition, the Activity in series [12] stood at 14.8%.

`CC(O)C#CCCO` (stereo unspecified): the Activity in [1] is reported as 0.3%; in [2], 17.8%; in series [3] it was 25.1%; in [4], 0%; in [5] it was 16.5%; in series [6], 9.4%. Further, in series [12], the Activity is 2.2%.

Consider `COc1cccc2c1C(=O)c1c(O)c3c(c(O)c1C2=O)C[C@@](O)(C(=O)CO)C[C@@H]3O[C@H]1C[C@H](N)[C@H](O)[C@H](C)O1` [DOXORUBICIN], for which the Activity in series [1] was 94.1%; in [2], 74.8%; in series [3], 91.7%; in series [4], 92.9%; in series [5], 96%; in [6], 96.5%. In addition, the Activity in series [12] came out at 79.4%.

Regarding `CCC(C)(O)C#CCO` (stereo unspecified), the Activity in [1] is on record as 5%; in series [2] it was 27.2%; in series [3] it was 16%; in series [4] it was 13.3%; in series [5], 61.2%; in series [6] it was 0%. The Activity in [12] is recorded as 0%.

As to `CC(O)C#CC1(O)CCCCC1` (stereo unspecified), the Activity stood at 6.6% in series [1]; 40.8% in series [2]; 16.7% in series [3]; 8.9% in series [4]; 57.5% in series [5]; 4.2% in series [6]. The Activity in series [12] turned out to be 9.3%.

On to `CCCCCC(O)C#CCO` (stereo unspecified), for which the Activity in series [1], in [2], in series [3], in series [4], in series [5] and in series [6] was 100% in each case. For the same compound, in series [12], the Activity turned out to be 100%. In addition, the TGI entry in series [7], in series [8], in series [9], in series [10] and in series [11] was “Active” in each case.

With `CC[C@@H](O)C#CCO`, the Activity stood at 55.7% in [1]; 52.5% in series [2]; 40.9% in series [3]; 12.1% in series [4]; 0.2% in series [5]; 9.6% in [6]. Also, the Activity in series [12] amounted to 38.8%.

Take `CCC(O)C#CCCO` (stereo unspecified): the Activity was found to be 15.5% in series [1]; 34.3% in series [2]; 0% in series [3]; 5.1% in series [4]; 42.6% in series [5]; 6.1% in series [6]. Also, the Activity in [12] amounted to 12.9%.

On to `CC(O)CC#CCCO` (stereo unspecified), for which the Activity in series [1] is 71.5%; in series [2], 69.5%; in series [3], 0%; in series [4], 9.6%; in [5] it was 15.7%; in series [6] it was 19.3%. Also, the Activity in [12] is reported as 84.1%.

As for `CC(C)C(O)C#CCCO` (stereo unspecified), the Activity in [1] is reported as 49.9%; in [2], 54.1%; in series [3], 0%; in series [4], 0%; in series [5] it was 30.4%; in series [6], 17.8%. Further, the Activity in series [12] came to 85.7%.

On to `CC(O)C#CC(O)(c1ccccc1)c1ccccc1` (stereo unspecified), for which the Activity in series [1] was found to be 91%; in [2], 27.3%; in series [3], 80%; in series [4] it was 96.1%; in series [5], 93.1%; in [6], 95%. For the same compound, the Activity in series [12] worked out at 84%.

Consider `CC(C)C(O)C#CC(C)(C)O` (stereo unspecified), for which the Activity in [1] is recorded as 21.5%; in series [2], 40.7%; in series [3] it was 9.7%; in series [4], 7.3%; in series [5], 55.3%; in [6] it was 0%. Besides, in series [12], the Activity was 0%.

Take `CC[C@H](O)C#CCO`: the Activity in series [1] was determined as 85%; in series [2] it was 51.6%; in [3] it was 27%; in series [4], 1.4%; in series [5], 1.7%; in series [6], 19.5%. Besides, the Activity in series [12] stood at 31.3%.

As for `OCC#CC(O)c1ccccc1` (stereo unspecified), the Activity in series [1] is recorded as 86.9%; in [2], 68.1%; in series [3], 3.8%; in [4] it was 29.5%; in series [5], 17.1%; in series [6], 16%. Moreover, the Activity in series [12] is listed as 28.1%.
